Assay outcomes (PubChem)
CAL PDZ FP-1: inhibitors of human CAL PDZ peptide binding; purified CAL PDZ, TMR-peptide fluorescence polarization, 1 h; inhibition, % at 20 µM; actives 0.02% (n = 330,000);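 active = highest replicate inhibition of at least 40%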
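System: purified tagged CAL PDZ domain construct (CerCALP). Schedule: 1 h incubation at room temperature before polarization reading. Medium: 25 mM sodium phosphate pH 7.4, 150 mM NaCl, TCEP, IgG, Thesit. Read-out: percent inhibition from loss of millipolarization. Measured by: FP readout, S and P plane fluorescence. Probe or stimulus: fluorescent TMR peptide probe.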
ARNT-TACC3 inh: disruptors of human ARNT/TACC3 interaction; AlphaScreen His-ARNT PAS-B/GST-TACC3 binding, luminescence; TACC3 fragment carries E629A point mutation; inhibition, % at 9.99 µM; actives 0.66% (n = 390,000); AID 623870; Q9Y6A5;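 active = mean inhibition of replicates at least 50% and at least half of replicates each reaching 50%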
miR122 inh: inhibitors of miR-122 in Huh7 cells; actives 0.3% (n = 340,000); AID 602342; activation (reporter increase), % at 12.5 µM; Huh7 miR-122 Renilla luciferase sensor, 48 h; neutral wells = 0, positive control = 100;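 active = mean replicate activation score at least 90 and every replicate individually at or above 90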;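 note: higher luciferase means less miR-122 activity so hits act as miR-122 inhibitors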
CFTR F508del cor: CFTR F508del correction in bronchial cells | CFBE cells, YFP halide quenching; stimulated with forskolin plus potentiator P3; % fluorescence drop versus neutral controls | actives 0.36% (n = 350,000) | activity (quench increase), % at 7.58 µM;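 active = mean added fluorescence quench of at least 8% versus neutral control, with both replicates also reaching 8%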;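 note: cells transiently co-express mutant CFTR-F508del with the halide-sensitive YFP; corrector assay measuring rescue of mutant channel to the surface after 24 h compound exposure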
PGC1a acetyl inh: PGC1a acetylation modulation, inhibitor mode. U2OS PGC1a acetylation, AlphaScreen anti-acetyl-lysine; with virally co-expressed GCN5 acetyltransferase. inhibition, % at 15.6 µM. actives 0.17% (n = 350,000);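 active = every replicate shows inhibition of at least 40%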
CAL PDZ FP-2: CAL PDZ (human) peptide binding inhibition | inhibition, % at 24.9 µM | actives 0.92% (n = 300,000) | Q9HD26 | purified CAL PDZ, TMR-peptide fluorescence polarization, 1 h | AID 602252;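 active = mean inhibition of at least 30% with at least half of replicates also reaching 30%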
Numbers stand for hits; ! = not confirmed by another sample. A selection: hits, their analogues and other compounds. The true share with any hit is near 1.7%.

Screening CCn1c(SCC(=O)Nc2cc(C)on2)nnc1-c1cccc(C)c1 returned CAL PDZ FP-1 inactive, ARNT-TACC3 inh inactive, miR122 inh inactive, CFTR F508del cor inactive, PGC1a acetyl inh inactive and CAL PDZ FP-2 47.8.
For CN(C)C(=O)C[C@@H]1CC[C@@H]2[C@H](COC[C@@H](O)CN2CC2CCCC2)O1 the results were miR122 inh inactive, CFTR F508del cor inactive and PGC1a acetyl inh inactive.
C[C@H]1CN([C@@H](C)CO)S(=O)(=O)c2ccc(-c3cccc(C#N)c3)cc2O[C@@H]1CN(C)C was read as ARNT-TACC3 inh inactive, miR122 inh inactive and PGC1a acetyl inh inactive.
`CCOC(=O)/C(=C/C=C1\Sc2ccccc2N1CC)C(C)=O` gave CAL PDZ FP-1 inactive, ARNT-TACC3 inh inactive, miR122 inh inactive, PGC1a acetyl inh inactive and CAL PDZ FP-2 inactive.
CCNC(=O)Nc1ccc2c(c1)C(=O)N(C)[C@H]1CC[C@@H](CC(=O)NCCOC)O[C@H]1CO2 was read as ARNT-TACC3 inh inactive, miR122 inh inactive, CFTR F508del cor inactive and PGC1a acetyl inh inactive.
CCNc1c([N+](=O)[O-])c(=O)oc2ccccc12 was read as CAL PDZ FP-1 inactive, ARNT-TACC3 inh inactive, CFTR F508del cor inactive, PGC1a acetyl inh inactive and CAL PDZ FP-2 56.
For COCC(=O)Nc1ccc2c(c1)C(=O)N(C)C[C@@H](OC)[C@@H](C)CN[C@H](C)CO2 the results were ARNT-TACC3 inh inactive, miR122 inh inactive, CFTR F508del cor inactive and PGC1a acetyl inh inactive.
For CC(=O)c1ccc(NC(=S)NCCCn2ccnc2)cc1 the results were CAL PDZ FP-1 inactive, ARNT-TACC3 inh inactive, CFTR F508del cor inactive, PGC1a acetyl inh inactive and CAL PDZ FP-2 inactive.
For O=C1C=C(Nc2cccnc2)c2ccccc2C1=O the results were CAL PDZ FP-1 inactive, ARNT-TACC3 inh 35, CFTR F508del cor inactive and CAL PDZ FP-2 inactive.
`O=C1C=CC(=O)c2c(O)c(N3CCN(CCOCCO)CC3)c(Br)c(O)c21` gave CAL PDZ FP-1 inactive, ARNT-TACC3 inh inactive, CFTR F508del cor inactive and CAL PDZ FP-2 inactive.
For Cc1cc(C)cc(NS(=O)(=O)c2ccc(NC(=S)NC(=O)c3ccc(Br)o3)cc2)c1 the results were CAL PDZ FP-1 inactive, miR122 inh 98 and PGC1a acetyl inh inactive.
`Cc1cc2ncc(S(C)(=O)=O)c(N)n2n1` gave CAL PDZ FP-1 inactive, ARNT-TACC3 inh inactive, CFTR F508del cor inactive, PGC1a acetyl inh inactive and CAL PDZ FP-2 55.6.
For COc1ccc(CN(C)C[C@H]2OCCCC[C@H](C)Oc3ccc(NS(=O)(=O)c4ccc(C)cc4)cc3C(=O)N([C@@H](C)CO)C[C@@H]2C)cc1 the results were ARNT-TACC3 inh inactive, miR122 inh inactive, CFTR F508del cor inactive and PGC1a acetyl inh inactive.
`Cc1ccccc1N/C(=N/S(=O)(=O)c1ccccc1)c1ccc(F)cc1` gave CAL PDZ FP-1 inactive, ARNT-TACC3 inh inactive, CFTR F508del cor inactive and CAL PDZ FP-2 inactive.
Cc1cc(NCC2CCCO2)n2c(nc3ccccc32)c1C#N (stereo not given) was read as CAL PDZ FP-1 inactive, ARNT-TACC3 inh inactive, miR122 inh inactive, PGC1a acetyl inh inactive and CAL PDZ FP-2 inactive.
Screening COc1ccc(C(=O)N/N=C(\C)c2ccccn2)cc1OC returned CAL PDZ FP-1 inactive, ARNT-TACC3 inh 67, miR122 inh inactive, CFTR F508del cor inactive and CAL PDZ FP-2 inactive.
CCOC(=O)c1c(C)[nH]c(C(=O)N/N=C\c2ccccc2O)c1C was read as CAL PDZ FP-1 inactive, ARNT-TACC3 inh inactive, miR122 inh inactive, CFTR F508del cor 21.5, PGC1a acetyl inh inactive and CAL PDZ FP-2 inactive.
COc1ccc2[nH]c(=O)c(CN(C(=O)C3CCCO3)c3ccc(C)c(C)c3)cc2c1 (stereo not given) was read as CAL PDZ FP-1 inactive, ARNT-TACC3 inh inactive, miR122 inh inactive, CFTR F508del cor inactive, PGC1a acetyl inh inactive and CAL PDZ FP-2 48.
